ALR H2O2 inh: human ALR oxidase inhibition via reduced H2O2. P55789. purified ALR, DTT oxidation, H2O2 HRP-luminol luminescence. AID 485317. inhibition, % (test concentration not listed). actives 3.8% (n = 290,000);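 active = mean replicate inhibition above about 79%, with every replicate also reaching it, limit read from the data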
Target sequence (P55789 whole entry, looked up): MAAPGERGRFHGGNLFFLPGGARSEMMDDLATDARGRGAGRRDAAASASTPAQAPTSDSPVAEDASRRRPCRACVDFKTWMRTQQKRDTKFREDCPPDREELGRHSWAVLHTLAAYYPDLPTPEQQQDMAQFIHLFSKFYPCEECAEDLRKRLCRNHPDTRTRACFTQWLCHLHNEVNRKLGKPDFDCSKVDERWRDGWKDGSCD
DYRK1A inh: Dyrk1A (rat) kinase inhibition; Q63470; ADP-Glo luminescence, NFATc1 peptide; inhibition, % at 12.5 µM; actives 0.43% (n = 310,000); AID 504441; in the data active = inhibition above about 50%
CAL PDZ FP-1: inhibitors of human CAL PDZ peptide binding. inhibition, % at 24.9 µM. Q9HD26. purified CAL PDZ, TMR-peptide fluorescence polarization, 1 h. actives 0.92% (n = 300,000). AID 602252;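 active = mean inhibition of at least 30% with at least half of replicates also reaching 30%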
CAL PDZ FP-2: human CAL PDZ-peptide interaction inhibition; inhibition, % at 20 µM; actives 0.02% (n = 330,000); Q9HD26; purified CAL PDZ, TMR-peptide fluorescence polarization, 1 h;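 active = highest replicate inhibition of at least 40%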
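Material: tagged CAL PDZ protein CerCALP, purified; buffer or medium: sodium phosphate/NaCl buffer pH 7.4 with TCEP, IgG, Thesit; also added: fluorescent TMR peptide probe; schedule: 1 h incubation at room temperature before polarization reading; technique: fluorescence polarization from S- and P-plane intensities, G-factor corrected; control set: unlabelled peptide and DMSO controls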
Rtt109 Vps75: inhibitors of Candida albicans Rtt109/Vps75 histone acetyltransferase; Q5AAJ8; purified Rtt109/Vps75, ThioGlo CoA-SH fluorescence, 4 h; inhibition, % at 34.9 µM; actives 0.16% (n = 330,000);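 active = inhibition of at least 50% in every replicate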
Target sequence (Q5AAJ8 whole entry, looked up): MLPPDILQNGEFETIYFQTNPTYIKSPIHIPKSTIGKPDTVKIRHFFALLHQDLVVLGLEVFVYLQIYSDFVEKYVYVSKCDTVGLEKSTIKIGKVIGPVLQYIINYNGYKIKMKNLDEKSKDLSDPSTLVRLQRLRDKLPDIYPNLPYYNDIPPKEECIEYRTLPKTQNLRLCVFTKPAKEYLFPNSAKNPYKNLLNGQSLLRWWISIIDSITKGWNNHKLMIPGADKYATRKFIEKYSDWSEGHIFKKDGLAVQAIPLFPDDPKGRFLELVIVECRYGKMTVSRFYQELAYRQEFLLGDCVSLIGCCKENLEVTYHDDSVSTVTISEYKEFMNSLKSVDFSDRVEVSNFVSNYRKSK
Large screens that a line does not name were inactive. In the library only some 4.3% were active in any assay of this set; here they are far more common.

COc1cnc(-c2ccccn2)nc1Oc1ccccc1Cl	ALR H2O2 inh 97.8
CC1CC(C)CN(C(=O)c2ccc(-c3ccc([N+](=O)[O-])cc3)o2)C1 (stereo not drawn)	ALR H2O2 inh 89
Cc1cc(C)cc(OC(C)C(=O)Nc2ccc(S(=O)(=O)Nc3cc(C)nc(C)n3)cc2)c1 (stereo not drawn)	none
CCC(CO)NCc1ccc(Br)cc1 (stereo not drawn)	none (no result: Rtt109 Vps75)
CCCNC(=O)c1cc(-c2ccc(Br)cc2)on1	CAL PDZ FP-1 32.6
CCNc1ccc(S(=O)(=O)N(C)C)cc1NCC(=O)Nc1ccc(Br)cc1F	none (no result: ALR H2O2 inh)
Cc1ccc(C(=O)NCCS(=O)(=O)N2CCN(c3ccccc3F)CC2)cc1[N+](=O)[O-]	none
CC1CN(C(=O)COC(=O)c2ccc(NC(=O)CC#N)cc2)CC(C)O1 (stereo not drawn)	ALR H2O2 inh 99
CCOC(=O)C1(CC2CCCCO2)CCN(Cc2cn[nH]c2-c2cccc(F)c2)CC1 (stereo not drawn)	none
Cc1nnc(SCC(=O)Nc2cccc(C(F)(F)F)c2)[nH]c1=O	ALR H2O2 inh 98
N#Cc1ccc(CN2CCN(C(=O)C3CC(=O)N(c4ccccc4F)C3)CC2)cc1 (stereo not drawn)	none (no result: DYRK1A inh)
CC(C)Cn1c(/C=C/c2ccco2)nc2ccccc21	ALR H2O2 inh 97.0
COc1ccc(C(=O)N/C(=C\c2ccccc2)C(=O)Nc2ccccc2C(=O)O)cc1	none
O=C(CN1CCN(S(=O)(=O)c2ccc(Cl)cc2)CC1)c1ccc(O)c(O)c1	ALR H2O2 inh 99
COc1ccc(NC(=S)N(Cc2ccc(Cl)cc2)Cc2ccc(C(=O)O)cc2)cc1Cl	ALR H2O2 inh 95.5 (no result: Rtt109 Vps75)
CCOC(=O)c1nnn2c1nc(SCC(C)=O)c1ccccc12	ALR H2O2 inh 87.8 (no result: DYRK1A inh, CAL PDZ FP-1, CAL PDZ FP-2, Rtt109 Vps75)
Cc1cccc(OCC(=O)OC(C)CN2CCCCC2)c1 (stereo not drawn)	none
CCN1C(=O)CCN(C2CCCC2)c2nc(Nc3ccc(C(=O)NC4CCN(C)CC4)cc3OC)ncc21	none (no result: ALR H2O2 inh, DYRK1A inh)
O=C(c1ccco1)N1CCN(C(=O)c2ccccc2NS(=O)(=O)c2ccc(F)cc2)CC1	none
O=C(NCc1ccco1)c1ccccc1NS(=O)(=O)c1ccc(Cl)s1	ALR H2O2 inh 95
O=C(c1ccccc1)N1CCN(CC(O)COCC2CC=CCC2)CC1 (stereo not drawn)	none
O=C(Cc1ccccc1)Nc1ccccc1C(=O)N1CCCCCC1	none
N#Cc1nc(-c2ccc(F)cc2)oc1NCCN1CCOCC1	none (no result: CAL PDZ FP-1)
CN(C)/N=C/c1ccc(P(c2ccc(/C=N/N(C)C)o2)c2ccc(/C=N/N(C)C)o2)o1	none
CSc1ccc(/C=C(/NC(=O)c2ccco2)C(=O)N2CCCCCC2)cc1	none
Brc1ccc2[nH]c3c(c2c1)CCC3	none (no result: ALR H2O2 inh, DYRK1A inh)
CCOc1cc(/C=N/NC(=O)C(C)Sc2ccccc2)ccc1O (stereo not drawn)	ALR H2O2 inh 98.5 (no result: CAL PDZ FP-1)
COc1cccc(CNC(=O)C(C)n2ccc3cc(S(=O)(=O)N4CCCC4)ccc32)c1 (stereo not drawn)	CAL PDZ FP-1 42
Cc1sc2nc(CSCC(=O)Nc3ccccc3C#N)[nH]c(=O)c2c1C	ALR H2O2 inh 98 (no result: Rtt109 Vps75)
COc1ccc(N/N=C(\C=N\O)C(=O)c2ccc(OC)cc2)cc1	ALR H2O2 inh 93.1
Cc1ccccc1NC(=O)Cn1c(=O)oc2ccccc21	none (no result: DYRK1A inh)
CCn1cnc2cc(NCc3ccc(N(C)C)cc3)ccc21	ALR H2O2 inh 98 (no result: CAL PDZ FP-1)
Cc1cccc(NC(=O)Cn2cnc3c(oc4ccccc43)c2=O)c1C	CAL PDZ FP-2 61.5
CC(C)OC(=O)c1cc(C(=O)c2cc(F)ccc2O)coc1=N	none (no result: DYRK1A inh)
O=C(NCc1ccccn1)c1cn(Cc2ccccc2)nn1	CAL PDZ FP-1 104.9 (no result: DYRK1A inh, CAL PDZ FP-2)
COc1cc(/C=N/n2c(-c3n[nH]c4c3CCC4)n[nH]c2=S)cc(OC)c1O	ALR H2O2 inh 95.2
COc1cc(/C=N/NC(=O)CCNC(=O)c2ccccc2Cl)ccc1O	ALR H2O2 inh 98.8 (no result: Rtt109 Vps75)
COc1cc(/C=N/Nc2nncn2/N=C/c2ccc(O)c(OC)c2)ccc1O	ALR H2O2 inh 99.3
O=C(O)CSc1c2ccccc2cc2ccccc12	ALR H2O2 inh 98.9 (no result: DYRK1A inh)
COc1ccc(NC2CCCN(C(=O)c3cccc(N4CCNC4=O)c3)C2)cc1 (stereo not drawn)	ALR H2O2 inh 99
O=C(NCCN1CCN(c2ccccc2)CC1)c1cccc(Cl)c1	ALR H2O2 inh 98
CCC(CO)NCc1ccc(OC2CCCC2)cc1 (stereo not drawn)	CAL PDZ FP-1 47 (no result: DYRK1A inh)
Cc1onc(-c2ccccc2Cl)c1C(N)=O	none
COc1cccc(N2CCN(C(=O)CCC(=O)c3ccc(Cl)s3)CC2)c1	none
COC(=O)[C@H](C)N(Cc1ccc(Cl)c(Cl)c1)S(=O)(=O)CCN1CCCC1	CAL PDZ FP-1 35 (no result: ALR H2O2 inh)
S=C(NCCN1CCOCC1)Nc1ccc(Nc2ccccc2)cc1	ALR H2O2 inh 99
CC(=O)Nc1cccc(Nc2nc(-c3ccccc3F)nc3ccccc23)c1	ALR H2O2 inh 98 (no result: Rtt109 Vps75)
Cc1ccc(NC(=O)/C=C/c2ccc3c(c2)OCO3)cc1S(=O)(=O)N1CCOCC1	none
CCc1nnc2n1N=C(c1ccc(Cl)cc1)CS2	none (no result: CAL PDZ FP-2)
CNc1sc(C(=O)c2ccccc2F)c(N)c1-c1nc2ccccc2s1	ALR H2O2 inh 90.9 (no result: Rtt109 Vps75)
Cc1ccc(S(=O)(=O)NCC(C)NC(=O)CN2CCOCC2)cc1 (stereo not drawn)	none (no result: ALR H2O2 inh)
CCn1c(=O)cc(SCC(=O)NCc2ccccn2)c2ccccc21	ALR H2O2 inh 98 (no result: CAL PDZ FP-1)
Cc1ccn(C(C)CC(=O)Nc2ccc(-c3ccno3)cc2)n1 (stereo not drawn)	none (no result: DYRK1A inh)
O=C(OCCN1C(=O)c2ccccc2C1=O)c1ccco1	none
Nc1ccccc1SCc1csc(-c2ccc(Cl)cc2)n1	ALR H2O2 inh 98.4
O=C1CCCc2c1[nH]c1ccccc21	none (no result: CAL PDZ FP-2)
CCOc1ccc(OCC(=O)OCn2c(SC)nnc(C)c2=O)cc1	none (no result: ALR H2O2 inh)
Cc1cc(=O)oc2c(C)c(OC(C)C(=O)NCCN3CCOCC3)ccc12 (stereo not drawn)	none
O=C(Nc1ccc(F)cc1)N1CCN(C/C=C/c2ccccc2)CC1	none
CCOc1ccccc1N1C(=O)CC(N(O)c2ccccc2)C1=O (stereo not drawn)	ALR H2O2 inh 95.3 (no result: CAL PDZ FP-1)
C=CCn1c(SCC(=O)NC)nc2sc3c(c2c1=O)CCC3	none
CCOc1cc(C(=O)Nc2ccc(C(=O)NCCN(CC)CC)cc2)ccc1OCC(=O)N1CCOCC1	none (no result: ALR H2O2 inh)
O=C(CSc1nc2ccccc2[nH]1)N1c2ccccc2Sc2ccccc21	none (no result: ALR H2O2 inh)
Cc1cc([N+](=O)[O-])c2c(c1C)C1C=CCC1C(c1ccccn1)N2 (stereo not drawn)	none (no result: DYRK1A inh, CAL PDZ FP-1, CAL PDZ FP-2, Rtt109 Vps75)
O=C(CSCc1ccc(C(=O)O)cc1)Nc1ccccc1	none

Screening results: PubChem BioAssay, Broad Institute
